Data: ChEMBL document CHEMBL1777764, “Synthesis and evaluation of 1-(1H-indol-3-yl)ethanamine derivatives as new antibacterial agents” (Bioorg Med Chem, 2011)

Tests used:
[1] = test system: Staphylococcus aureus; experiment: Antibacterial activity against Staphylococcus aureus ATCC 25923 after 18 hrs by broth microdilution method; format: functional; conditions: ATCC 25923, 18 h
Method in brief: (§1)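 MIC by broth microdilution per ISO 20776-1:2006 and CLSI M07-A8. Inoculum 10^6 cfu/ml in Mueller-Hinton broth with compound serially diluted, final concentrations 2 to 128 ug/ml, duplicate rows, no-drug growth control. Incubation 18 h at 37 °C. MIC taken as lowest concentration giving complete inhibition of visible growth. Each compound tested at least twice.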

[2] = test system: Staphylococcus aureus; experiment: Antibacterial activity against Staphylococcus aureus ATCC 29213 after 18 hrs by broth microdilution method; format: functional; conditions: ATCC 29213, 18 h; method in brief: as §1
[3] = test system: Staphylococcus aureus; experiment: Antibacterial activity against Staphylococcus aureus ATCC 9144 after 18 hrs by broth microdilution method; format: functional; conditions: ATCC 9144, 18 h; method in brief: as §1
[4] = test system: Staphylococcus aureus; experiment: Antibacterial activity against Staphylococcus aureus ATCC 6538 after 18 hrs by broth microdilution method; format: functional; conditions: ATCC 6538, 18 h; method in brief: as §1
[5] = test system: Staphylococcus aureus; experiment: Antibacterial activity against Staphylococcus aureus CIP 65.6 after 18 hrs by broth microdilution method; format: functional; conditions: CIP 65.6, 18 h; method in brief: as §1
[6] = test system: Staphylococcus aureus; experiment: Antibacterial activity against Staphylococcus aureus CIP 103428 after 18 hrs by broth microdilution method; format: functional; conditions: CIP 103428, 18 h; method in brief: as §1
[7] = test system: Staphylococcus aureus; experiment: Antibacterial activity against methicillin-resistant Staphylococcus aureus CIP 65.25 after 18 hrs by broth microdilution method; format: functional; conditions: CIP 65.25, 18 h
Method in brief: (§2)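 Broth microdilution following ISO 20776-1:2006 and CLSI M07-A8, in Mueller-Hinton broth. Inoculum was 10^6 cfu/ml, with compound serial dilutions spanning 2 to 128 ug/ml and a compound-free growth control well. Plates were incubated 18 h at 37 °C. MIC was the lowest concentration giving complete inhibition of visible growth. Each compound was tested at least twice.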

[8] = test system: Staphylococcus aureus; experiment: Antibacterial activity against methicillin-resistant Staphylococcus aureus ATCC 33592 after 18 hrs by broth microdilution method; format: functional; conditions: ATCC 33592, 18 h; method in brief: as §2
[9] = test system: Staphylococcus aureus; experiment: Antibacterial activity against vancomycin intermediate Staphylococcus aureus […] after 18 hrs by broth microdilution method; format: functional; method in brief: as §2
[10] = test system: Staphylococcus epidermidis; experiment: Antibacterial activity against Staphylococcus epidermidis ATCC 12228 after 18 hrs by broth microdilution method; format: functional; conditions: ATCC 12228, 18 h; method in brief: as §1
[11] = test system: Staphylococcus epidermidis; experiment: Antibacterial activity against Staphylococcus epidermidis CIP 81.55 after 18 hrs by broth microdilution method; format: functional; conditions: CIP 81.55, 18 h; method in brief: as §1
[12] = test system: Staphylococcus epidermidis; experiment: Antibacterial activity against Staphylococcus epidermidis CIP 103627 after 18 hrs by broth microdilution method; format: functional; conditions: CIP 103627, 18 h; method in brief: as §1
[13] = test system: Streptococcus pneumoniae; experiment: Antibacterial activity against Streptococcus pneumoniae ATCC 49619 after 18 hrs by broth microdilution method; format: functional; conditions: ATCC 49619, 18 h
Method in brief: (§3)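 MIC by broth microdilution per ISO 20776-1:2006 and CLSI M07-A8. Inoculum 10^6 cfu/ml in Mueller-Hinton broth […]. Compound serially diluted, final 2 to 128 ug/ml, duplicate rows, no-drug growth control. Read after 18 h at 37 °C as lowest concentration fully inhibiting visible growth. At least two experiments.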

[14] = test system: Streptococcus pneumoniae; experiment: Antibacterial activity against Streptococcus pneumoniae ATCC 6303 after 18 hrs by broth microdilution method; format: functional; conditions: ATCC 6303, 18 h; method in brief: as §3
[15] = test system: Streptococcus agalactiae; experiment: Antibacterial activity against Streptococcus agalactiae ATCC 12400 after 18 hrs by broth microdilution method; format: functional; conditions: ATCC 12400, 18 h; method in brief: as §2
[16] = test system: Streptococcus pyogenes; experiment: Antibacterial activity against Streptococcus pyogenes CIP 104226 after 18 hrs by broth microdilution method; format: functional; conditions: CIP 104226, 18 h; method in brief: as §2
[17] = test system: Streptococcus mitis; experiment: Antibacterial activity against Streptococcus mitis CIP 103335 after 18 hrs by broth microdilution method; format: functional; conditions: CIP 103335, 18 h
Method in brief: (§4)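 Broth microdilution following ISO 20776-1:2006 and CLSI M07-A8, in Mueller-Hinton broth […]. Inoculum was 10^6 cfu/ml, with compound serial dilutions spanning 2 to 128 ug/ml and a compound-free growth control well. Plates were read after 18 h at 37 °C. MIC was the lowest concentration with no visible growth. Each compound was tested at least twice.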

[18] = test system: Enterococcus faecium; experiment: Antibacterial activity against Enterococcus faecium CIP 54.32 after 18 hrs by broth microdilution method; format: functional; conditions: CIP 54.32, 18 h; method in brief: as §2
[19] = test system: Enterococcus faecalis; experiment: Antibacterial activity against Enterococcus faecalis ATCC 29212 after 18 hrs by broth microdilution method; format: functional; conditions: ATCC 29212, 18 h; method in brief: as §2
[20] = test system: Escherichia coli; experiment: Antibacterial activity against Escherichia coli ATCC 25922 after 18 hrs by broth microdilution method; format: functional; conditions: ATCC 25922, 18 h; method in brief: as §2
[21] = test system: Haemophilus influenzae; experiment: Antibacterial activity against Haemophilus influenzae ATCC 49766 after 18 hrs by broth microdilution method; format: functional; conditions: ATCC 49766, 18 h; method in brief: as §4
[22] = test system: KB; experiment: Cytotoxicity against human KB cells at 10 uM; format: cell-based
[23] = test system: HCT-116; experiment: Cytotoxicity against human HCT116 cells at 10 uM; format: cell-based; conditions: hct-116, 10 µM
[24] = test system: MRC5; experiment: Cytotoxicity against human MRC5 cells at 10 uM; format: cell-based; conditions: mrc5, 10 µM
[25] = test system: KB; experiment: Cytotoxicity against human KB cells at 1 uM; format: cell-based
[26] = test system: HCT-116; experiment: Cytotoxicity against human HCT116 cells at 1 uM; format: cell-based; conditions: hct-116, 1 µM
[27] = test system: MRC5; experiment: Cytotoxicity against human MRC5 cells at 1 uM; format: cell-based; conditions: mrc5, 1 µM
[28] = test system: Klebsiella pneumoniae; experiment: microbe, parasite or virus in culture; conditions: ATCC 35657, 18 h
[29] = test system: Enterobacter cloacae; experiment: microbe, parasite or virus in culture; conditions: ATCC 13047, 18 h
[30] = test system: Serratia marcescens; experiment: microbe, parasite or virus in culture; conditions: CIP 103551, 18 h
[31] = test system: Pseudomonas aeruginosa; experiment: microbe, parasite or virus in culture; conditions: CIP 5933, 18 h
[32] = test system: Acinetobacter baumannii; experiment: microbe, parasite or virus in culture; conditions: ATCC 19606 = CIP 70.34 = JCM 6841, 18 h

SMILES	MIC [1] [µg/mL]	MIC [2] [µg/mL]	MIC [3] [µg/mL]	MIC [4] [µg/mL]	MIC [5] [µg/mL]	MIC [6] [µg/mL]	MIC [7] [µg/mL]	MIC [8] [µg/mL]	MIC [9] [µg/mL]	MIC [10] [µg/mL]	MIC [11] [µg/mL]	MIC [12] [µg/mL]	MIC [13] [µg/mL]	MIC [14] [µg/mL]	MIC [15] [µg/mL]	MIC [16] [µg/mL]	MIC [17] [µg/mL]	MIC [18] [µg/mL]	MIC [19] [µg/mL]	MIC [20] [µg/mL]	also measured
Cl.Cl.NCC(NO)c1c[nH]c2ccc(F)cc12 (stereo not given)	8	8	8	8	8	8	16	16	8	8	8	8	64	64	32	32	32	64	64	32	MIC [21]: > 128 µg/mL; Activity [22]: Non-toxic; Activity [23]: Non-toxic; Activity [24]: Non-toxic; Activity [25]: Non-toxic; Activity [26]: Non-toxic; Activity [27]: Non-toxic; MIC [28]: 32 µg/mL; MIC [29]: 32 µg/mL; MIC [30]: 32 µg/mL; MIC [31]: 32 µg/mL; MIC [32]: 32 µg/mL
Cl.Cl.Cl.NCC(NO)c1c[nH]c2cc(Cl)ccc12 (stereo not given)	16	16	16	16	16	16	16	16	16	16	16	16	64	64	64	64	64	128	128	32	MIC [21]: 128 µg/mL; Activity [22]: Non-toxic; Activity [23]: Non-toxic; Activity [24]: Non-toxic; Activity [25]: Non-toxic; Activity [26]: Non-toxic; Activity [27]: Non-toxic; MIC [28]: 64 µg/mL; MIC [29]: 64 µg/mL; MIC [30]: 64 µg/mL; MIC [31]: 64 µg/mL; MIC [32]: 64 µg/mL
Cl.Cl.NCC(NO)c1c[nH]c2cc(F)ccc12 (stereo not given)	16	16	16	16	16	16	16	16	16	16	16	16	64	64	64	64	64	128	128	64	MIC [21]: > 128 µg/mL; Activity [22]: Non-toxic; Activity [23]: Non-toxic; Activity [24]: Non-toxic; Activity [25]: Non-toxic; Activity [26]: Non-toxic; Activity [27]: Non-toxic; MIC [28]: 64 µg/mL; MIC [29]: 64 µg/mL; MIC [30]: 64 µg/mL; MIC [31]: 64 µg/mL; MIC [32]: 64 µg/mL
Cl.Cl.NCC(NO)c1c[nH]c2ccc(I)cc12 (stereo not given)	16	16	16	16	16	16	32	32	16	16	16	16	64	64	128	128	128	128	128	32	MIC [21]: 64 µg/mL; Activity [22]: Non-toxic; Activity [23]: Non-toxic; Activity [24]: Non-toxic; Activity [25]: Non-toxic; Activity [26]: Non-toxic; Activity [27]: Non-toxic; MIC [28]: 64 µg/mL; MIC [29]: 64 µg/mL; MIC [30]: 64 µg/mL; MIC [31]: 64 µg/mL; MIC [32]: 64 µg/mL
Cl.Cl.NCC(NO)c1c[nH]c2ccccc12 (stereo not given)	32	32	32	32	32	32	64	64	32	32	32	32	> 128	> 128	> 128	> 128	> 128	> 128	> 128	> 128	MIC [21]: > 128 µg/mL; Activity [22]: Non-toxic; Activity [23]: Non-toxic; Activity [24]: Non-toxic; Activity [25]: Non-toxic; Activity [26]: Non-toxic; Activity [27]: Non-toxic; MIC [28]: > 128 µg/mL; MIC [29]: > 128 µg/mL; MIC [30]: > 128 µg/mL; MIC [31]: > 128 µg/mL; MIC [32]: > 128 µg/mL
